Tests used:
Assay type in all cases: functional
[1] = system: UACC-62; assay: Growth inhibition of human UACC-62 cells after 48 hrs by sulforhodamine B assay; conditions: UACC-62, 48 h
Method in brief: (§1)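 Sulforhodamine B colorimetric assay following the NCI standard protocol, with doxorubicin as positive control. Each compound was tested at four concentrations in 10-fold dilutions (0.25 to 250). GI50, the concentration giving 50% growth reduction versus untreated control cells, was derived from dose–response curves.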

[2] = system: HT-29; assay: Growth inhibition of human HT-29 cells after 48 hrs by sulforhodamine B assay; conditions: HT-29, 48 h; method in brief: as §1
[3] = Growth inhibition of human PCO3 cells after 48 hrs by sulforhodamine B assay; conditions: PCO3, 48 h; method in brief: as §1
[4] = system: MCF7; assay: Growth inhibition of human MCF7 cells after 48 hrs by sulforhodamine B assay; conditions: MCF7, 48 h; method in brief: as §1
[5] = Growth inhibition of human NCI-460 cells after 48 hrs by sulforhodamine B assay; conditions: NCI-460, 48 h; method in brief: as §1
[6] = system: OVCAR; assay: Growth inhibition of human OVCAR cells after 48 hrs by sulforhodamine B assay; method in brief: as §1
[7] = system: K562; assay: Growth inhibition of human K-562 cells after 48 hrs by sulforhodamine B assay; conditions: K562, 48 h; method in brief: as §1
[8] = system: 786-0; assay: Growth inhibition of human 786-0 cells after 48 hrs by sulforhodamine B assay; conditions: 786-0, 48 h; for CC50: read-out: LC50 (the source's name); method in brief: as §1

| Compound | GI50 [1] [µM] | TGI [1] [µM] | GI50 [2] [µM] | TGI [2] [µM] | GI50 [3] [µM] | TGI [3] [µM] | GI50 [4] [µM] | TGI [4] [µM] | GI50 [5] [µM] | LC50 (concentration for 50% net cell kill) [5] [µM] | TGI [5] [µM] | GI50 [6] [µM] | TGI [6] [µM] | GI50 [7] [µM] | TGI [7] [µM] | GI50 [8] [µM] | TGI [8] [µM] | CC50 [8] [µM] | LC50 (concentration killing 50% of cells, NCI protocol) [1] [µM] | LC50 (concentration killing 50% of cells) [3] [µM] | also measured |
| --- | --- | --- | --- | --- | --- | --- | --- | --- | --- | --- | --- | --- | --- | --- | --- | --- | --- | --- | --- | --- | --- |
| CN(C)c1ccc(-c2nc(-c3n[nH]c(=S)n3N)cc3c2[nH]c2ccccc23)cc1 | 50.4 | > 100 | > 100 | > 100 | > 100 | > 100 | > 100 | > 100 | 0.2 | > 100 | 71.8 | > 100 | > 100 | > 100 | > 100 | 0.97 | 80 | > 100 | – | – | – |
| S=c1[nH]nc(-c2cc3c([nH]c4ccccc43)c(-c3ccccc3Cl)n2)o1 | 18.1 | 80.1 | 17.4 | > 100 | 21.4 | > 100 | 26.9 | > 100 | 20.8 | – | > 100 | 45.9 | > 100 | 20.3 | 74 | 27.9 | > 100 | – | > 100 | – | LC50 (concentration causing 50% net cell kill) [7]: > 100 µM |
| S=c1[nH]nc(-c2cc3c([nH]c4ccccc43)c(-c3ccccc3)n2)[nH]1 | 6.36 | – | 35.5 | – | 4.11 | – | > 100 | – | 6.36 | – | – | 64.9 | – | 3.2 | – | 7.56 | – | – | – | – | – |
| COc1ccc(-c2nc(-c3n[nH]c(=S)[nH]3)cc3c2[nH]c2ccccc23)cc1 | 66.8 | – | > 100 | – | > 100 | – | > 100 | – | 0.1 | – | – | > 100 | – | > 100 | – | 7.48 | – | – | – | – | – |
| COc1cc(-c2nc(-c3n[nH]c(=S)o3)cc3c2[nH]c2ccccc23)ccc1O | 17.3 | 47.9 | 17.3 | > 100 | 25.9 | 97.3 | 32.2 | > 100 | 89.3 | – | > 100 | 5.87 | > 100 | 31.7 | > 100 | 22.4 | > 100 | – | > 100 | > 100 | – |
| O=[N+]([O-])c1cccc(-c2nc(-c3n[nH]c(=S)o3)cc3c2[nH]c2ccccc23)c1 | 24.1 | > 100 | 27.9 | > 100 | 12.2 | 35.7 | 27.9 | > 100 | 73.4 | – | > 100 | 22.3 | > 100 | 11 | 86.7 | 32.4 | > 100 | – | – | > 100 | LC50 (concentration causing 50% net cell kill) [7]: > 100 µM |
| Nn1c(-c2cc3c([nH]c4ccccc43)c(-c3ccccc3Cl)n2)n[nH]c1=S | 20.2 | 86.1 | 33 | > 100 | 24.7 | > 100 | 70.1 | > 100 | 15.4 | > 100 | 38 | 6.8 | 49.9 | 62.4 | > 100 | 39.5 | – | > 100 | > 100 | – | LC50 (concentration killing 50% of the cells, NCI protocol) [6]: > 100 µM |
| CSc1nnc(-c2cc3c([nH]c4ccccc43)c(-c3ccccc3Cl)n2)n1N | 18.6 | 59 | 20.4 | > 100 | 22.2 | > 100 | 20.1 | > 100 | 13.9 | > 100 | 41.8 | 11.2 | 38.4 | 1.92 | > 100 | 16.8 | 93.5 | > 100 | > 100 | – | LC50 (concentration killing 50% of the cells, NCI protocol) [6]: > 100 µM |
| Nn1c(-c2cc3c([nH]c4ccccc43)c(-c3ccc(O)cc3)n2)n[nH]c1=S | 22.5 | > 100 | 34 | > 100 | 25.5 | > 100 | 61.2 | > 100 | 0.15 | – | 12.2 | 27.5 | 98.4 | 29.9 | > 100 | 0.26 | 94.1 | > 100 | – | – | LC50 (concentration killing 50% of the cells, NCI protocol) [6]: > 100 µM |
| CSc1nnc(-c2cc3c([nH]c4ccccc43)c(-c3cccc([N+](=O)[O-])c3)n2)o1 | 16.4 | 69.4 | 68.1 | > 100 | 44.2 | > 100 | 79.8 | > 100 | 24.5 | > 100 | 99.2 | 21.3 | > 100 | 21.3 | 81.5 | > 100 | > 100 | – | > 100 | – | LC50 (concentration causing 50% net cell kill) [7]: > 100 µM |
| COc1ccc(-c2nc(-c3nnc(SC)o3)cc3c2[nH]c2ccccc23)cc1 | 29.1 | > 100 | > 100 | > 100 | > 100 | > 100 | 31.2 | > 100 | 1.28 | > 100 | 56.6 | 2.13 | > 100 | 0.18 | > 100 | > 100 | > 100 | – | – | – | – |
| CSc1nnc(-c2cc3c([nH]c4ccccc43)c(-c3ccc(N(C)C)cc3)n2)o1 | > 100 | – | 87.4 | – | 92.6 | – | > 100 | – | > 100 | – | – | > 100 | – | > 100 | – | > 100 | – | – | – | – | – |
| O=[N+]([O-])c1ccc(-c2nc(-c3n[nH]c(=S)o3)cc3c2[nH]c2ccccc23)cc1 | 38 | > 100 | 31.3 | > 100 | 26 | 99.2 | 27.6 | > 100 | > 100 | – | > 100 | > 100 | > 100 | 46.7 | > 100 | 73.1 | > 100 | – | – | > 100 | – |
| Nn1c(-c2cc3c([nH]c4ccccc43)c(-c3ccccc3)n2)n[nH]c1=S | 24.3 | > 100 | 15 | 86.9 | 10.9 | 30.6 | 15 | 32.5 | 1.59 | > 100 | 54.7 | 12 | 25.3 | 9.93 | > 100 | 10.9 | 49.4 | > 100 | – | > 100 | LC50 (concentration killing 50% of cells) [4]: > 100 µM; LC50 (concentration killing 50% of the cells, NCI protocol) [6]: 52.5 µM |
| CSc1nnc(-c2cc3c([nH]c4ccccc43)c(-c3ccccc3)n2)n1N | > 100 | – | > 100 | – | > 100 | – | > 100 | – | > 100 | – | – | > 100 | – | 2.04 | – | > 100 | – | – | – | – | – |
| COc1ccc(-c2nc(-c3n[nH]c(=S)o3)cc3c2[nH]c2ccccc23)cc1 | 16.8 | 47.2 | 20.3 | 55.3 | 17.3 | 41.1 | 24.9 | 97 | 9.2 | – | > 100 | > 100 | > 100 | 26.4 | > 100 | 31.6 | > 100 | – | > 100 | > 100 | LC50 (concentration killing 50% of the cells present at the start) [2]: > 100 µM; LC50 (concentration killing 50% of cells) [4]: > 100 µM |
| Oc1ccc(-c2nc(-c3n[nH]c(=S)o3)cc3c2[nH]c2ccccc23)cc1 | > 100 | > 100 | > 100 | > 100 | 81.1 | > 100 | 88.7 | > 100 | > 100 | – | > 100 | > 100 | > 100 | 21.5 | 87 | 94.9 | > 100 | – | – | – | LC50 (concentration causing 50% net cell kill) [7]: > 100 µM |
| CN(C)c1ccc(-c2nc(-c3n[nH]c(=S)[nH]3)cc3c2[nH]c2ccccc23)cc1 | 1.74 | > 100 | 8.63 | 51.5 | 1.37 | 6.68 | 8.63 | 37 | 0.06 | > 100 | 8.96 | 1.09 | 7.28 | 11.1 | > 100 | 0.04 | 1.24 | 37.3 | – | > 100 | LC50 (concentration killing 50% of cells) [4]: > 100 µM; LC50 (concentration killing 50% of the cells, NCI protocol) [6]: 47.9 µM |
| CN(C)c1ccc(-c2nc(-c3n[nH]c(=S)o3)cc3c2[nH]c2ccccc23)cc1 | 23.8 | – | 40.5 | – | 14.7 | – | 18.8 | – | 19.1 | – | – | 14.7 | – | 9.55 | – | 14.7 | – | – | – | – | – |

— ChEMBL document CHEMBL1151684, “Synthesis and antitumoral activity of novel 3-(2-substituted-1,3,4-oxadiazol-5-yl) and 3-(5-substituted-1,2,4-triazol-3-yl) beta-carboline derivatives” (2008)
